# Laboratory results: ChEMBL document CHEMBL5108087, “Synthesis and biological evaluation of paeoveitol D derivatives as new melatonin receptor agonists with antidepressant activities” (RSC Med Chem, 2022)
# Activity calls are given as the source filed them. The calls are words filed in the database; no cut-off is given here.
# How the values were obtained:
# [1] = AUC (0 to infinity) in Kunming mouse at 80 mg/kg, po administered as single dose and measured upto 24 hrs; format: ADME, organism-based; design: time < 24 hrs, dose 80 mg/kg, route po; conditions: in vivo
# [2] = Subacute toxicity in Kunming mouse assessed as animal death at 240 mg/kg, po administered for 14 days; format: organism-based; conditions: in vivo, 336 h, time 14 day
# Outline: (§1)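 Subacute oral study following OECD 425. Animals randomised into two groups of six. Vehicle control received 0.5% CMC-Na orally for 14 consecutive days; the treated group received 240 mg kg−1 body weight orally for 14 consecutive days.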
# Mus musculus [3] = experiment: Antidepressant activity in kunming mouse assessed as increase in dopamine level in hypothalamus at 160 mg/kg, po measured after 14 days by HPLC-ECD analysis; format: functional, organism-based; conditions: time 14.0 day
# Outline: (§2)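 Male Kunming mice dosed orally with vehicle or 160 mg kg−1 for 14 days, then killed by cervical dislocation. Brain regions dissected on ice, homogenized in 0.2 M perchloric acid with 0.1 mM EDTA and spun at 4 °C for 20 min. Supernatant analysed by HPLC-ECD at +0.50 V, mobile phase pH 3.0. Amounts given in ng g−1 as mean ± SEM, n = 12.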
# Mus musculus [4] = experiment: Antidepressant activity in kunming mouse assessed as decrease in DOPAC level in striatum at 160 mg/kg, po measured after 14 days by HPLC-ECD analysis; format: functional, organism-based; conditions: time 14.0 day; outline: as §2
# Mus musculus [5] = experiment: Antidepressant activity in kunming mouse assessed as decrease in DOPAC level in hippocampus at 160 mg/kg, po measured after 14 days by HPLC-ECD analysis; format: functional, organism-based; conditions: time 14.0 day; outline: as §2
# Mus musculus [6] = experiment: Antidepressant activity in kunming mouse assessed as increase in 5-HT level in thalamus at 160 mg/kg, po measured after 14 days by HPLC-ECD analysis; format: functional, organism-based; conditions: time 14.0 day; outline: as §2
# Mus musculus [7] = experiment: Antidepressant activity in Kunming mouse assessed as decrease in immobility time at 80 mg/kg, po administered two times at 1 hrs and 24 hrs and measured at last 4 mins of 6 mins test by forced swim test relative to fluoxetine; format: functional; design: scale not given: the % may be the effect or the level left; conditions: time 1444 min, 24.07 h
# Outline: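 Male Kunming mice, 15–18 g, housed six per cage at 22 ± 1 °C on a 12 h light/dark cycle. Oral dosing 24 h and 1 h before the test. Each mouse placed in a cylinder (25 cm high, 15 cm diameter) holding 10 cm of water at 25 ± 1 °C and made to swim 6 min; immobility over the last 4 min scored by video tracking.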
# Mus musculus [8] = experiment: Antidepressant activity in Kunming mouse assessed as decrease in immobility time at 40 mg/kg, po and measured after 14 days by forced swim test relative to control; format: functional; design: scale not given: the % may be the effect or the level left; conditions: time 14 day
# Outline: (§3)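 Male Kunming mice, 15–18 g, given the test compound orally for 14 days. Forced swim then done in a cylinder 25 cm high and 15 cm in diameter, water 10 cm deep at 25 ± 1 °C. Swim lasted 6 min and immobility over the final 4 min was video-scored against the vehicle group.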
# Mus musculus [9] = experiment: Antidepressant activity in kunming mouse assessed as decrease in 5-HIAA level in frontal cortex at 160 mg/kg, po measured after 14 days by HPLC-ECD analysis; format: functional, organism-based; conditions: time 14.0 day; outline: as §2
# Mus musculus [10] = experiment: Antidepressant activity in kunming mouse assessed as decrease in DOPAC level in frontal cortex at 160 mg/kg, po measured after 14 days by HPLC-ECD analysis; format: functional, organism-based; conditions: time 14.0 day; outline: as §2
# Mus musculus [11] = experiment: Antidepressant activity in kunming mouse assessed as increase in dopamine level in striatum at 160 mg/kg, po measured after 14 days by HPLC-ECD analysis; format: functional, organism-based; conditions: time 14.0 day; outline: as §2
# Mus musculus [12] = experiment: Antidepressant activity in kunming mouse assessed as increase in dopamine level in hippocampus at 160 mg/kg, po measured after 14 days by HPLC-ECD analysis; format: functional, organism-based; conditions: time 14.0 day; outline: as §2
# [13] = Subacute toxicity in Kunming mouse assessed as effect on heart structure at 240 mg/kg, po administered for 14 days; format: organism-based; conditions: in vivo, 336 h, time 14 day; outline: as §1
# [14] = Cmax in Kunming mouse at 80 mg/kg, po administered as single dose and measured upto 24 hrs; format: ADME, organism-based; design: time < 24 hrs, dose 80 mg/kg, route po; conditions: in vivo
# Mus musculus [15] = experiment: Antidepressant activity in kunming mouse assessed as increase in dopamine level in thalamus at 160 mg/kg, po measured after 14 days by HPLC-ECD analysis; format: functional, organism-based; conditions: time 14.0 day; outline: as §2
# [16] = Subacute toxicity in Kunming mouse assessed as effect on liver structure at 240 mg/kg, po administered for 14 days; format: organism-based; conditions: in vivo, 336 h, time 14 day; outline: as §1
# Mus musculus [17] = experiment: Antidepressant activity in kunming mouse assessed as decrease in 5-HIAA level in thalamus at 160 mg/kg, po measured after 14 days by HPLC-ECD analysis; format: functional, organism-based; conditions: time 14.0 day; outline: as §2
# Mus musculus [18] = experiment: Antidepressant activity in kunming mouse assessed as increase in 5-HT level in hypothalamus at 160 mg/kg, po measured after 14 days by HPLC-ECD analysis; format: functional, organism-based; conditions: time 14.0 day; outline: as §2
# Mus musculus [19] = experiment: Antidepressant activity in Kunming mouse assessed as decrease in immobility time at 80 mg/kg, po and measured after 14 days by forced swim test relative to control; format: functional; design: scale not given: the % may be the effect or the level left; conditions: time 14 day; outline: as §3
# Mus musculus [20] = experiment: Antidepressant activity in kunming mouse assessed as increase in 5-HT level in striatum at 160 mg/kg, po measured after 14 days by HPLC-ECD analysis; format: functional, organism-based; conditions: time 14.0 day; outline: as §2
# [21] = target: Melatonin receptor type 1A (Homo sapiens, UniProt P48039); experiment: Agonist activity at human MT1 receptor expressed in HEK293 cells by Fluo-8 based calcium assay; format: functional, cell-based
# Chain of Melatonin receptor type 1A (P48039 whole entry): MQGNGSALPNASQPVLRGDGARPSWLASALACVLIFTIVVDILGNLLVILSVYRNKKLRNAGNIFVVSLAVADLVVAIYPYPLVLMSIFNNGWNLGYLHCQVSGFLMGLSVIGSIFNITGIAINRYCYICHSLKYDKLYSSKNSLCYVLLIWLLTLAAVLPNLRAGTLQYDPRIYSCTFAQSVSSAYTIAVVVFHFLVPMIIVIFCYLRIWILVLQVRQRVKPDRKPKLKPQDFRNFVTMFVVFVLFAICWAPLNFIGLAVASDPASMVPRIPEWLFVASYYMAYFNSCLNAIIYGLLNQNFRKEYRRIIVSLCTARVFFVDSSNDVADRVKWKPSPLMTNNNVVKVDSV
# Mus musculus [22] = experiment: Antidepressant activity in Kunming mouse assessed as decrease in immobility time at 160 mg/kg, po and measured after 14 days by forced swim test relative to control; format: functional; design: scale not given: the % may be the effect or the level left; conditions: time 14 day; outline: as §3
# [23] = target: T1, Melatonin receptor type 1B (Homo sapiens, UniProt P49286); experiment: Agonist activity at human MT2 receptor transfected in HEK293T cells co-transfected with tet-inducible luciferase reporter plasmid, pCDNA3.1(+)-CMV-betaArrestin2-tev plasmid and TANGO plasmid assessed as relative luminescence unit incubated for 24 hrs by TANGO-GPCR assay based luminescence plate reader analysis; format: functional, cell-based
# T1 sequence (P49286 whole entry): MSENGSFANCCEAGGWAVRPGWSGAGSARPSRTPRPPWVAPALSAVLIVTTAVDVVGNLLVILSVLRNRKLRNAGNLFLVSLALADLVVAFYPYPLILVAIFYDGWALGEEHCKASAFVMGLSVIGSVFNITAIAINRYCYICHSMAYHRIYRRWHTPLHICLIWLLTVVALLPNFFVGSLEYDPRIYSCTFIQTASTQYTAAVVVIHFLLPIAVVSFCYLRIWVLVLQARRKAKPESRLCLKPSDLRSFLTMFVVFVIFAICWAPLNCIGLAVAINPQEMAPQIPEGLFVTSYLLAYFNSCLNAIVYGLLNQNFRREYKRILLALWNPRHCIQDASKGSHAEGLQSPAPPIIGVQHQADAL
compound,measurement,setting,value
COc1cc2c(CN3CCN(C)CC3)coc2cc1C,AUC,[1],5620 ng·h/mL
same,Activity,[2],Non-Toxic
same,Activity,Mus musculus [3],Active
same,Activity,Mus musculus [4],Active
same,Activity,Mus musculus [5],Active
same,Activity,Mus musculus [6],Active
same,Activity,Mus musculus [7],26%
same,Activity,Mus musculus [8],26%
same,Activity,Mus musculus [9],Active
same,Activity,Mus musculus [10],Active
same,Activity,Mus musculus [11],Active
same,Activity,Mus musculus [12],Active
same,Activity,[13],Non-Toxic
same,Cmax,[14],1340 ng/mL
same,Activity,Mus musculus [15],Active
same,Activity,[16],Non-Toxic
same,Activity,Mus musculus [17],Active
same,Activity,Mus musculus [18],Active
same,Activity,Mus musculus [19],26%
same,Activity,Mus musculus [20],Active
same,EC50,[21],330 µM
same,Activity,Mus musculus [22],28%
same,EC50,[23],299 µM
